Neddyl block: cullin neddylation inhibition; calls only at 25 µM; P61081+Q13564; AID 651699; actives 0.58% (n = 360,000); TR-FRET cullin neddylation, biochemical; in the data active = inhibition above about 36%
NR2E3 ag-1: NR2E3 (human) agonism; inhibition of corepressor binding, % at 4.78 µM; GST-NR2E3/biotin-RetCOR TR-FRET, 1536-well; actives 0.12% (n = 320,000); AID 2300;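 active = percent inhibition above the cutoff of mean plus 3 SD of all tested compounds, set per screening campaign, cut at about 20% in these data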;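 also: 0% = DMSO wells and 100% = biotin wells as full block of FRET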
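Material – GST-tagged NR2E3 plus biotinylated RetCOR corepressor · Quantity – NR2E3 fusion 1.35 nM · Times – 5 h incubation at 4 °C · Medium – pH 7.5 Tris-based buffer · Technique – TR-FRET, Eu(K)-anti-GST donor, streptavidin-D2 acceptor, ex 340, em 617/671 nm · Benchmarks – high control biotin, low control 0.6% DMSO · Format – 1536-well plates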
NR1D1 modulator: Rev-erb alpha (human) modulation | activity, % at 10 µM | AID 1259318 | actives 0.79% (n = 370,000) | Rev-erbα–FITC-DNA binding, fluorescence polarization, 90 min | P20393;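 active = activity above about 14%, limit read from the data; passing the limit was not always enough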;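 also: 0% = DMSO wells with 35 nM protein and 100% = DMSO wells with 750 nM protein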
Target sequence (P20393 whole entry, looked up): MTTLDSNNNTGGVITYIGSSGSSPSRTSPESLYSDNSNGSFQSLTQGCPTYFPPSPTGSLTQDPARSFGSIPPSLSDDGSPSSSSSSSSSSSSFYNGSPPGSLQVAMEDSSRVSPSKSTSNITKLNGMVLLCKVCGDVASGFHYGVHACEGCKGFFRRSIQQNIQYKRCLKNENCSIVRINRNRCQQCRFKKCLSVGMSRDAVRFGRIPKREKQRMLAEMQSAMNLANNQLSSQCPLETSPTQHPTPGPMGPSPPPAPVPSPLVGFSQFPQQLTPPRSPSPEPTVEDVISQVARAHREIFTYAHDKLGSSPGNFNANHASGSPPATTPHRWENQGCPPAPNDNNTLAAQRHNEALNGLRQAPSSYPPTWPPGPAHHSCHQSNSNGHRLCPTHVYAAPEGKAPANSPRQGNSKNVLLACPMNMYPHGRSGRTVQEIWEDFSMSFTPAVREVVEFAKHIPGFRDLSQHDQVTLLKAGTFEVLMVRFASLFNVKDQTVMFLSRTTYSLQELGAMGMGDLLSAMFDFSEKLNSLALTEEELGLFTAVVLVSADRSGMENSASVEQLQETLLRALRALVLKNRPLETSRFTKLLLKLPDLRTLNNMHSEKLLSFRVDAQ
PG9 binder: PG9 antibody binding by small molecule. TR-FRET gp120-PG9 antibody binding. inhibition, % at 6.7 µM. actives 0.43% (n = 360,000). AID 624416; in the data active = inhibition above about 8.5%
NR2E3 ag-2: human photoreceptor-specific nuclear receptor agonism | inhibition of corepressor binding, % at 3.98 µM | CHO-S Gal4-NCOR/VP16-NR2E3 two-hybrid, luciferase | actives 0.35% (n = 360,000) | Q9Y5X4 | AID 602229;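 active = inhibition above the mean of all tested compounds plus 3 SD, cut at about 70% in these data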;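 also: 0% = DMSO with NR2E3 transfected cells and 100% = cells lacking NR2E3 construct; higher means lower luciferase signal from less NR2E3 corepressor binding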
Neddyl conf: cullin neddylation inhibition, confirmation; shares compounds with Neddyl block; TR-FRET cullin neddylation biochemical assay; calls only at 25 µM; actives 13% (n = 1,800); in the data active = inhibition above about 40%;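 also: neddylation substrate is the cullin 1 ring ligase complex with SKP2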
NR1D1 mod conf: confirmation of modulators of human Rev-erb alpha DNA binding | shares compounds with NR1D1 modulator | Rev-erb alpha FITC-DNA binding, fluorescence polarization, 90 min | activation, % at 25 µM | actives 61% (n = 3,000) | AID 1259319;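 active = activation at or above a set limit, or at least 3 SD above the negative control mean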;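 also: 0% = 35 nM protein with DMSO and 100% = 750 nM protein high control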
RORg DNA counter: affects RORgamma DNA binding in a Rev-erb alpha counter-screen | shares compounds with NR1D1 modulator | purified RORgamma protein-FITC-DNA binding, fluorescence polarization | IC50, µM | actives 8% (n = 910) | AID 1259320;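 active = Compounds whose fitted half-maximal concentration for disrupting protein-DNA binding is below 10 micromolar; the record names Rev-erb in its text, so the target is in doubt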
* marks the source's active call; other numbers are inactive results. Only some compounds are listed: those with a hit (about 2% of all), similar ones and a draw of the others.

COC(=O)C1C(c2ccc(Cl)cc2)CC2CCC1N2C (stereo unspecified) was read as NR1D1 modulator 4 and PG9 binder 0.
Screening CN(C)CCN=Cc1c(O)n(Cc2ccc3c(c2)OCO3)c(=S)[nH]c1=O returned Neddyl block inactive, NR2E3 ag-1 -2, NR1D1 modulator 4, PG9 binder 0 and NR2E3 ag-2 -8.
`CCOc1ccc2[nH]c(=O)c(CN(CCO)C3(c4nnnn4C4CCCCC4)CCCCC3)cc2c1` gave Neddyl block active, NR2E3 ag-1 1, NR1D1 modulator 1, PG9 binder -2, NR2E3 ag-2 -20 and Neddyl conf inactive.
`Cc1ccc(-c2cc(-c3ccc(C)cc3)[n+](-c3ccc(C(=O)[O-])cc3)c(-c3ccc(C)cc3)c2)cc1` gave Neddyl block active, NR2E3 ag-1 2, NR1D1 modulator 2, PG9 binder 0, NR2E3 ag-2 0 and Neddyl conf active.
`c1ccc(Cc2cnc(N3CCNCC3)nc2)cc1` gave NR1D1 modulator 6 and PG9 binder 2.
C[C@H](N)[C@H](O)c1ccc(O)c(O)c1 was read as NR1D1 modulator -33.
`CC(C)(C)C(=O)c1cn(CC(=O)NCc2ccco2)c2ccccc12` gave Neddyl block inactive, NR2E3 ag-1 9, NR1D1 modulator 4, PG9 binder -1 and NR2E3 ag-2 -96.
CC/C(=N\NC(=O)c1ccccc1)c1c(O)n(Cc2ccccc2)c(=O)[nH]c1=O was read as Neddyl block active, NR2E3 ag-1 -1, NR1D1 modulator 2, PG9 binder -1, NR2E3 ag-2 -24 and Neddyl conf inactive.
For Cc1ccc(CN2C(=O)NC(=O)C3(Cc4c(nc5ccccn5c4=O)N4CCCCCC43)C2=O)cc1 (stereo unspecified) the results were Neddyl block active, NR2E3 ag-1 -3, NR1D1 modulator -4, PG9 binder 1, NR2E3 ag-2 -16 and Neddyl conf inactive.
Screening CC1(C)Cc2c(sc3c2C(=O)NC(c2cccnc2)N3)CO1 (stereo unspecified) returned Neddyl block active, NR2E3 ag-1 -1, NR1D1 modulator -6, PG9 binder 0, NR2E3 ag-2 -1 and Neddyl conf inactive.
For c1cncc(C2CCCN2)c1 (stereo unspecified) the results were NR2E3 ag-1 0.
For Cn1cc(Br)c(C(=O)Nc2ccc3c(C(F)(F)F)cc(=O)oc3c2)n1 the results were NR1D1 modulator 15*, PG9 binder 0, NR2E3 ag-2 -16 and NR1D1 mod conf 3.
`Oc1cc(Cl)c(Cl)cc1Cl` gave NR1D1 modulator -7 and PG9 binder -1.
Screening O=C(N/N=C/c1c(O)n(CCc2ccccc2)c(=O)[nH]c1=O)c1ccccc1 returned Neddyl block active, NR2E3 ag-1 3, NR1D1 modulator 8, PG9 binder 0, NR2E3 ag-2 -50 and Neddyl conf inactive.
Screening C[C@H]1CNCCN1c1ccc(N2CC[C@H](O)C2)c(C#N)c1 returned NR1D1 modulator -1 and PG9 binder -2.
`CCOc1ccc(N=Cc2c(O)n(CCc3ccc(OC)c(OC)c3)c(=O)[nH]c2=O)cc1` gave Neddyl block active, NR2E3 ag-1 1, NR1D1 modulator -1, PG9 binder 0, NR2E3 ag-2 -7 and Neddyl conf inactive.
For O=[N+]([O-])c1ccc(NCc2ccccc2)c2nonc12 the results were NR2E3 ag-1 3, NR1D1 modulator 38*, PG9 binder -3, NR1D1 mod conf 52* and RORg DNA counter 4.1*.
For COc1ccc2c(CN3CC=C(c4ccccc4)CC3)cc(=O)oc2c1 the results were Neddyl block active, NR2E3 ag-1 -3, NR1D1 modulator -1, PG9 binder 0, NR2E3 ag-2 -7 and Neddyl conf inactive.
`C[C@H](NC(=O)OCc1ccccc1)[P+](=O)O` gave NR1D1 modulator 7.
